Active and inactive are the calls of the source. No cut-off for these calls is given here.
Columns and labels:
[1] = species: Homo sapiens; assay: Selectivity ratio of IC50 for human recombinant glucagon receptor to IC50 for human recombinant GIPR
Procedure, shortened: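 Competition binding of compounds to recombinant human glucagon and GIP receptors on BHK cell membranes, run in parallel as a scintillation proximity assay and, for selected compounds, as a membrane filtration assay.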

[2] = molecular target: T1, Gastric inhibitory polypeptide receptor (Homo sapiens, UniProt P48546); assay: Displacement of [125I]porcine GIP from human recombinant GIPR receptor expressed in BHK cells by scintillation proximity assay; format: cell-based
T1 sequence (P48546 whole entry): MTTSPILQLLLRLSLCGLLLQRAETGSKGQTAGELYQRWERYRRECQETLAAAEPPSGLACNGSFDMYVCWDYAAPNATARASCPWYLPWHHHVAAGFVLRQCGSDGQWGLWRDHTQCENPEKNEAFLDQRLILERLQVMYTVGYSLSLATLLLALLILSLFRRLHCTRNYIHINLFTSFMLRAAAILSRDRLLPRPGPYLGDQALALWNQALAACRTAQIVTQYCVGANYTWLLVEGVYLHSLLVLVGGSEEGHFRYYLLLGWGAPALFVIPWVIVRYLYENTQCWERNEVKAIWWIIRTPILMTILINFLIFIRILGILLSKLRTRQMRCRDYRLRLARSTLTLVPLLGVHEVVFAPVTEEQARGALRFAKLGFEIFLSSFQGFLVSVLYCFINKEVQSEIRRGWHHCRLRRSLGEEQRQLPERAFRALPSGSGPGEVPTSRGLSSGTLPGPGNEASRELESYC

[3] = species: Homo sapiens; assay: Selectivity for human recombinant glucagon receptor over human GLP1R
[4] = molecular target: T2, Glucagon receptor (Homo sapiens, UniProt P47871); assay: Displacement of [125I]porcine glucagon from human recombinant glucagon receptor expressed in BHK cells by scintillation proximity assay; format: cell-based
[5] = Cmax in fasted Sprague-Dawley rat at 1.9 mg/kg, iv and 3.7 mg/kg, po by HTLC-MS/MS analysis; format: ADME, organism-based; conditions: in vivo
Procedure, shortened: (§1)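 Rats were dosed intravenously and perorally in separate arms, and plasma concentration-time profiles were obtained. Half-life was taken from the iv arm. Clearance, oral bioavailability, Cmax and Tmax were derived from the profiles.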

[6] = Oral bioavailability in fasted Sprague-Dawley rat at 3.7 mg/kg by HTLC-MS/MS analysis; format: ADME, organism-based; conditions: in vivo
Procedure, shortened: (§2)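 Separate intravenous and peroral dosing arms per compound, with plasma concentration followed against time. Oral bioavailability (F_po) is reported per compound together with the intravenous half-life and clearance. The dose used for each arm is listed per compound.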

[7] = Tmax in fasted Sprague-Dawley rat at 1.9 mg/kg, iv and 3.7 mg/kg, po by HTLC-MS/MS analysis; format: ADME, organism-based; conditions: in vivo
Procedure, shortened: (§3)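 Plasma concentration–time profiles were recorded after separate intravenous and peroral dosing at the per-compound doses listed. T_max is reported in min alongside C_max (ng/mL), intravenous half-life and clearance ((mL/min)/kg).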

[8] = Clearance in fasted Sprague-Dawley rat at 1.9 mg/kg, iv and 3.7 mg/kg, po by HTLC-MS/MS analysis; format: ADME, organism-based; conditions: in vivo; procedure, shortened: as §1
[9] = Half life in fasted Sprague-Dawley rat plasma at 1.9 mg/kg, iv by HTLC-MS/MS analysis; format: ADME, organism-based; design: dose 1.9 mg/kg, route intravenous; procedure, shortened: as §1
[10] = Cmax in fasted Sprague-Dawley rat at 1.6 mg/kg, iv and 3.15 mg/kg, po by HTLC-MS/MS analysis; format: ADME, organism-based; conditions: in vivo; procedure, shortened: as §1
[11] = Binding affinity to glucagon receptor in rabbit liver membrane by membrane filter assay; format: cell membranes, Oryctolagus cuniculus
[12] = Binding affinity to glucagon receptor in dog liver membrane by membrane filter assay; format: cell membranes, Canis lupus familiaris
[13] = Tmax in fasted Sprague-Dawley rat at 1.6 mg/kg, iv and 3.15 mg/kg, po by HTLC-MS/MS analysis; format: ADME, organism-based; conditions: in vivo; procedure, shortened: as §3
[14] = Cmax in fasted Beagle dog at 0.25 mg/kg, iv and 0.5 mg/kg, po; format: ADME, organism-based, Canis lupus familiaris; conditions: in vivo
Procedure, shortened: (§4)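 Dogs were dosed at 0.25 mg/kg iv and 0.5 mg/kg po, and plasma concentration was followed over time. Half-life came from the iv arm; clearance, Cmax and Tmax were also derived.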

[15] = Half life in fasted Sprague-Dawley rat plasma at 1.6 mg/kg, iv by HTLC-MS/MS analysis; format: ADME, organism-based; design: dose 1.6 mg/kg, route intravenous; procedure, shortened: as §1
[16] = molecular target: Glucagon receptor (Mus musculus, UniProt Q61606); assay: Binding affinity to glucagon receptor in mouse liver membrane by membrane filter assay; format: cell membranes
[17] = Binding affinity to glucagon receptor in pig liver membrane by membrane filter assay; format: cell membranes, Sus scrofa
[18] = molecular target: T1, Gastric inhibitory polypeptide receptor; assay: Binding affinity to human recombinant GIPR expressed in BHK cells by membrane filter assay; format: cell-based
[19] = molecular target: T2, Glucagon receptor; assay: Binding affinity to human recombinant glucagon receptor expressed in BHK cells by membrane filter assay; format: cell-based
[20] = system: Hepatocyte; assay: Inhibition of glucagon-stimulated glucose production in human primary hepatocytes preincubated for 10 mins before glucagon addition by NADH-linked hexokinase assay; format: functional, cell-based
Procedure, shortened: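 Cultured primary human hepatocytes were preincubated with compound for 10 min, then glycogenolysis was induced with 5 nM glucagon for 60 min. Glucose in the medium was measured against basal glycogenolysis. Albumin was present in the assay medium. IC50 was calculated from four experiments, mean ± SEM.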

[21] = Binding affinity to glucagon receptor in monkey liver membrane by membrane filter assay; format: cell membranes, Macaca mulatta
[22] = molecular target: Glucagon receptor (Rattus norvegicus, UniProt P30082); assay: Binding affinity to glucagon receptor in rat liver membrane by membrane filter assay; format: cell membranes
[23] = Tmax in fasted Beagle dog at 0.25 mg/kg, iv and 0.5 mg/kg, po; format: ADME, organism-based, Canis lupus familiaris; conditions: in vivo; procedure, shortened: as §3
[24] = Clearance in fasted Beagle dog at 0.25 mg/kg, iv and 0.5 mg/kg, po; format: ADME, organism-based, Canis lupus familiaris; conditions: in vivo; procedure, shortened: as §4
[25] = Clearance in fasted Sprague-Dawley rat at 1.6 mg/kg, iv and 3.15 mg/kg, po by HTLC-MS/MS analysis; format: ADME, organism-based; conditions: in vivo; procedure, shortened: as §1
[26] = Half life in fasted Beagle dog at 0.25 mg/kg, iv; format: ADME, organism-based, Canis lupus familiaris; design: dose 0.25 mg/kg, route intravenous; conditions: in vivo; procedure, shortened: as §4
[27] = Oral bioavailability in fasted Beagle dog at 0.5 mg/kg; format: ADME, organism-based, Canis lupus familiaris; conditions: in vivo; procedure, shortened: as §2
[28] = Oral bioavailability in fasted Sprague-Dawley rat at 3.15 mg/kg by HTLC-MS/MS analysis; format: ADME, organism-based; conditions: in vivo; procedure, shortened: as §2
[29] = system: Hepatocyte; assay: Inhibition of glucagon-stimulated glucose production in rat primary hepatocytes; format: functional, cell-based
[30] = Half life in fasted Sprague-Dawley rat plasma at 1.66 mg/kg, iv by HTLC-MS/MS analysis; format: ADME, organism-based; design: dose 1.66 mg/kg, route intravenous; procedure, shortened: as §1
[31] = Tmax in fasted Sprague-Dawley rat at 1.66 mg/kg, iv and 3.34 mg/kg, po by HTLC-MS/MS analysis; format: ADME, organism-based; conditions: in vivo; procedure, shortened: as §3
[32] = Cmax in fasted Sprague-Dawley rat at 1.66 mg/kg, iv and 3.34 mg/kg, po by HTLC-MS/MS analysis; format: ADME, organism-based; conditions: in vivo; procedure, shortened: as §1
[33] = Clearance in fasted Sprague-Dawley rat at 1.66 mg/kg, iv and 3.34 mg/kg, po by HTLC-MS/MS analysis; format: ADME, organism-based; conditions: in vivo; procedure, shortened: as §1
[34] = Oral bioavailability in fasted Sprague-Dawley rat at 3.34 mg/kg by HTLC-MS/MS analysis; format: ADME, organism-based; conditions: in vivo; procedure, shortened: as §2

T2 sequence (P47871 whole entry): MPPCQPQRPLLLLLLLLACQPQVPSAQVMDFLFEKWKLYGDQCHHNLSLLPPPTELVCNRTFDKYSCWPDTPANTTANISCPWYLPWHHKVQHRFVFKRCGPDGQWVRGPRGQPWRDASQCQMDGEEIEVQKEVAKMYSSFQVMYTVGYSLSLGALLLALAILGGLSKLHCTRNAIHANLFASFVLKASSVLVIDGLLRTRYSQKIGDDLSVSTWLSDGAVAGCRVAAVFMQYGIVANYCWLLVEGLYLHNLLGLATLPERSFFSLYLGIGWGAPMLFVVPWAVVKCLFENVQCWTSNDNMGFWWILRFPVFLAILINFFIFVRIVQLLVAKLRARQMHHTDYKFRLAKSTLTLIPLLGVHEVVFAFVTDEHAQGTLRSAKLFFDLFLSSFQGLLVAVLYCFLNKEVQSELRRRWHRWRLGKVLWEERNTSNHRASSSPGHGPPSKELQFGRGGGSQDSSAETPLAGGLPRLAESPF
Chain of Glucagon receptor (Mus musculus, UniProt Q61606) (Q61606 whole entry): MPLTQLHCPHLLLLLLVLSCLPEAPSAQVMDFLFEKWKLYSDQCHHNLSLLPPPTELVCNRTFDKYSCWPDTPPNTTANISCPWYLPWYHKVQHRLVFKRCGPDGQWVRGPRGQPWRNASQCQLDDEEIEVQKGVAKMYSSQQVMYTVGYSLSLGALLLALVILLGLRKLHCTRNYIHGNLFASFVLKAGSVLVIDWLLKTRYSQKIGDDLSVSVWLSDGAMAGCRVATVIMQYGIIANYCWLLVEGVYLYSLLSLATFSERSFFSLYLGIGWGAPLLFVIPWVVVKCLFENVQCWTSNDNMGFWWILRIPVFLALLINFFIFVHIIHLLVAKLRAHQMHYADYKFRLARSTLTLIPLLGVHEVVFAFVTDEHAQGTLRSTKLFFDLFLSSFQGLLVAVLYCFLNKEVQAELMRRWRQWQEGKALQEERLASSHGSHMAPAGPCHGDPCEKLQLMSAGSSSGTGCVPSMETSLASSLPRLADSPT
Chain of Glucagon receptor (Rattus norvegicus, UniProt P30082) (P30082 whole entry): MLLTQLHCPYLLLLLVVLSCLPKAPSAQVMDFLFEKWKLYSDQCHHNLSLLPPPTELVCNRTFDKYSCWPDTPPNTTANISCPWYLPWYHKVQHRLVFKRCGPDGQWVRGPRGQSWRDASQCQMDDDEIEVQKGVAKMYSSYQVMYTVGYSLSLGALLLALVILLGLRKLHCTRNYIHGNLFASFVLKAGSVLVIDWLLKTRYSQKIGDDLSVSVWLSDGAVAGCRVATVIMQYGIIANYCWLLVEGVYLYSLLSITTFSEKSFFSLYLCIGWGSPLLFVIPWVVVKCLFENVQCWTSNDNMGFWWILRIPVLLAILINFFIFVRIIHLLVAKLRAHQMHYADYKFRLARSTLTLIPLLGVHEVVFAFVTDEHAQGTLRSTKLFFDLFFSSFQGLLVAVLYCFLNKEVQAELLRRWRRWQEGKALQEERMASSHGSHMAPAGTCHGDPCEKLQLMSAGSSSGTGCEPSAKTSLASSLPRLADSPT

SMILES	fold change (FC) [1]	IC50 [2]	fold change (FC) [3]	IC50 [4]	also measured
O=C(O)CCNC(=O)c1ccc(CN(c2ccc3c(c2)CCC3)c2nc(-c3ccc(Cl)c(Cl)c3)cs2)cc1	5	0.638 µM	> 50	0.099 µM	
O=C(O)CCNC(=O)c1ccc(CN(c2nc(-c3ccc(Cl)c(Cl)c3)cs2)C2CCCc3ccccc32)cc1 (stereo not given)	5	1.11 µM	> 50	0.531 µM	
O=C(O)CCNC(=O)c1ccc(CN(c2ccc(C3=CCCCC3)cc2)c2nc(-c3ccccc3)cs2)cc1	5	0.389 µM	> 50	0.13 µM	Cmax [5]: 94 ng/mL; bioavailability [6]: 5%; Tmax [7]: 1.5 h; clearance [8]: 35 mL/min/kg; half-life [9]: 0.617 h
CC(C)(C)c1ccc(-c2csc(N(Cc3ccc(C(=O)NCCC(=O)O)cc3)c3ccc(C(C)(C)C)cc3)n2)cc1	5	0.729 µM	> 50	0.315 µM	
Cc1cc(N(Cc2ccc(C(=O)NCCC(=O)O)cc2)c2nc(-c3cc(C(F)(F)F)cc(C(F)(F)F)c3)cs2)ccc1C(C)C	5	0.584 µM	> 50	0.131 µM	
O=C(O)CCNC(=O)c1ccc(CN(c2ccc(C3=CCCCC3)cc2)c2nc(-c3ccc(Cl)cc3)c(-c3ccccc3)s2)cc1	5	1 µM	> 50	0.086 µM	
O=C(O)CCNC(=O)c1ccc(CN(c2ccc3c(c2)CCCC3)c2nc(-c3ccc(Cl)c(Cl)c3)cs2)cc1	5	0.83 µM	> 50	0.079 µM	Cmax [10]: 1180 ng/mL; IC50 [11]: 1.9 µM; IC50 [12]: 0.081 µM; Tmax [13]: 1 h; Cmax [14]: 1190 ng/mL; half-life [15]: 1.73 h; IC50 [16]: 0.452 µM; IC50 [17]: 3.3 µM; IC50 [18]: 0.39 µM; IC50 [19]: 0.054 µM; IC50 [20]: 4 µM; IC50 [21]: 0.055 µM; IC50 [22]: 1.6 µM; Tmax [23]: 0.85 h; clearance [24]: 1.44 mL/min/kg; clearance [25]: 5 mL/min/kg; half-life [26]: 2.07 h; bioavailability [27]: 92%; bioavailability [28]: 36%; inhibition [29]: inactive
O=C(NC[C@@H](O)C(=O)O)c1ccc(CN(c2ccc3c(c2)CCC3)c2nc(-c3ccc(C(F)(F)F)cc3)cs2)cc1	5	> 1 µM	> 50	0.261 µM	
O=C(NC[C@@H](O)C(=O)O)c1ccc(CN(c2ccc3c(c2)CCC3)c2nc(-c3ccc(OC(F)(F)F)cc3)cs2)cc1	5	> 1 µM	> 50	0.225 µM	
Cc1cc(N(Cc2ccc(C(=O)NCCC(=O)O)cc2)c2nc(-c3ccc(C(F)(F)F)cc3)cs2)ccc1C(C)C	5	0.633 µM	> 50	0.119 µM	IC50 [18]: 0.293 µM; IC50 [19]: 0.093 µM
O=C(O)CCNC(=O)c1ccc(CN(c2ccc(C3=CCCCC3)cc2)c2nc(-c3ccc(OC(F)(F)F)cc3)cs2)cc1	5	0.207 µM	> 50	0.036 µM	Cmax [5]: 47 ng/mL; bioavailability [6]: 3%; Tmax [7]: 1.5 h; clearance [8]: 34 mL/min/kg; half-life [9]: 0.717 h
O=C(O)CCNC(=O)c1ccc(CN(c2ccc3c(c2)CCC3)c2nc(-c3ccc(OC(F)(F)F)cc3)cs2)cc1	5	0.95 µM	> 50	0.085 µM	half-life [30]: 1.02 h; IC50 [16]: 0.68 µM; Tmax [31]: 4 h; Cmax [32]: 704 ng/mL; clearance [33]: 15 mL/min/kg; IC50 [18]: 0.77 µM; IC50 [19]: 0.096 µM; IC50 [20]: 8.6 µM; IC50 [21]: 0.094 µM; IC50 [22]: 4.4 µM; bioavailability [34]: 87%; inhibition [29]: inactive
CC(C)(C)c1ccc(-c2csc(N(Cc3ccc(C(=O)NCCC(=O)O)cc3)c3ccc(C4=CCCCC4)cc3)n2)cc1	5	0.721 µM	> 50	0.118 µM	Cmax [10]: 13 ng/mL; Tmax [13]: 1.5 h; half-life [15]: 0.5 h; clearance [25]: 39 mL/min/kg; bioavailability [28]: 2%
O=C(O)CCNC(=O)c1ccc(CN(c2ccc(SC(F)(F)F)cc2)c2nc(-c3ccc(C(F)(F)F)cc3)cs2)cc1	5	0.777 µM	> 50	0.034 µM	
COc1ccccc1-c1csc(N(Cc2ccc(C(=O)NCCC(=O)O)cc2)c2ccc(SC(F)(F)F)cc2)n1	5	> 1 µM	> 50	0.42 µM	
O=C(O)CCNC(=O)c1ccc(N(Cc2ccc3c(c2)Cc2ccccc2-3)c2nc(-c3ccc(Cl)cc3)cs2)cc1	5	0.555 µM	> 50	0.093 µM	IC50 [18]: 0.32 µM; IC50 [19]: 0.034 µM
